Measured values taken from ChEMBL document CHEMBL3272173, “Synthesis and biological activity of peptide antagonists of luliberin (luteinizing hormone-releasing hormone)” (J Med Chem, 1979).
Where “and” joins values, the source holds several entries; their conditions need not be identical. Identical values can stand only once. Peptide text beside a SMILES is read from it. * marks the point of attachment. Cbz = O=C(OCc1ccccc1)*; Boc = CC(C)(C)OC(=O)*; NHBn = c1ccc(CN*)cc1; Bn = c1ccc(C*)cc1

Legend:
[1] = target: T1, Gonadotropin-releasing hormone receptor (Rattus norvegicus) (UniProt P30969); assay: In vitro antagonist activity at GNRHR in CD rat anterior pituitary gland assessed as ratio of molar concentration of compound to LH-RH for inhibition of LH-RH-stimulated LH release after 4 hrs by radioimmunoassay
T1 sequence (whole entry): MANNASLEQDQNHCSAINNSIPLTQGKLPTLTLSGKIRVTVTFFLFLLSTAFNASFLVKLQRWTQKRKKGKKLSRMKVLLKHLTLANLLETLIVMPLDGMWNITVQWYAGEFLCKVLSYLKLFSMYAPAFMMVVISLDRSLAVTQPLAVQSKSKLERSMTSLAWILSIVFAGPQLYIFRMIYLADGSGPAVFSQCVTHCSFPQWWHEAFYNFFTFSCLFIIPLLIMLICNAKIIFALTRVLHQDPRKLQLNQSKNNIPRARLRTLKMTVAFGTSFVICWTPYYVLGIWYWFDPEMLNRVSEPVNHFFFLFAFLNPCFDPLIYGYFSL
Outline: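 Monolayers were cultured 4 days from dissociated anterior pituitary cells of diestrus CD rats. They were exposed in duplicate to LH-RH (2-5 × 10^-10 M) plus multiple analogue concentrations in serum-free DME for 4 h at 37 °C. LH in the medium was measured by radioimmunoassay. The ED50 molar ratio is the analogue:LH-RH molar ratio giving 50% inhibition of LH-RH-stimulated LH release.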

[2] = target: T1, Gonadotropin-releasing hormone receptor (Rattus norvegicus); assay: In vitro antagonist activity at GNRHR in CD rat anterior pituitary gland assessed as inhibition of LH-RH-stimulated LH release at compound to LH-RH molar ratio of 100 after 4 hrs by radioimmunoassay; conditions: concentration not given here
Outline: (§1)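 Anterior pituitaries from diestrus CD rats (200-250 g) were dissociated enzymatically (collagenase, hyaluronidase, then Viokase). Cells were cultured 4 days at 1.67 × 10^5 cells/mL in DME with 10% horse serum and 2.5% fetal calf serum, then washed serum-free. Duplicate cultures received LH-RH (2-5 × 10^-10 M) with a single analogue concentration in serum-free DME for 4 h at 37 °C. LH in the medium was measured by RIA and reported as % inhibition of LH-RH-stimulated release.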

Rattus norvegicus [3] = assay: Antiovulatory activity in CD rat assessed as blockade of ovulation at 1 mg, sc administered as six doses at 1200, 1230, 1300, 1350, 1400 and 1450 hrs during proestrus stage measured during estrus stage by dissecting microscopic analysis; format: functional
Outline: (§2)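 Cycling Charles River CD rats were given six subcutaneous injections of analogue in 0.1 mL propylene glycol on the afternoon of proestrus, and controls received vehicle alone. Rats were killed the next morning (estrus). Ovulating animals were scored and ova in the oviducts were counted under a dissecting microscope.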

Rattus norvegicus [4] = assay: Antiovulatory activity in sc dosed CD rat assessed as blockade of ovulation administered as six doses at 1200, 1230, 1300, 1350, 1400 and 1450 hrs during proestrus stage measured during estrus stage by dissecting microscopic analysis; format: functional; outline: as §2
[5] = target: T1, Gonadotropin-releasing hormone receptor (Rattus norvegicus); assay: In vitro antagonist activity at GNRHR in CD rat anterior pituitary gland assessed as inhibition of LH-RH-stimulated LH release at compound to LH-RH molar ratio of 20 after 4 hrs by radioimmunoassay; conditions: concentration not given here; outline: as §1
[6] = target: T1, Gonadotropin-releasing hormone receptor (Rattus norvegicus); assay: In vitro antagonist activity at GNRHR in CD rat anterior pituitary gland assessed as inhibition of LH-RH-stimulated LH release at compound to LH-RH molar ratio of 10000 after 4 hrs by radioimmunoassay; conditions: concentration not given here; outline: as §1
[7] = target: T1, Gonadotropin-releasing hormone receptor (Rattus norvegicus); assay: In vitro antagonist activity at GNRHR in CD rat anterior pituitary gland assessed as inhibition of LH-RH-stimulated LH release at compound to LH-RH molar ratio of 2800 after 4 hrs by radioimmunoassay; conditions: concentration not given here; outline: as §1
[8] = target: T1, Gonadotropin-releasing hormone receptor (Rattus norvegicus); assay: In vitro antagonist activity at GNRHR in CD rat anterior pituitary gland assessed as inhibition of LH-RH-stimulated LH release at compound to LH-RH molar ratio of 10 after 4 hrs by radioimmunoassay; conditions: concentration not given here; outline: as §1

Molecule	ED50 [1]	inhibition [2] [%]	inhibition [5] [%]	inhibition [6] [%]	inhibition [7] [%]	inhibition [8] [%]	inhibition (INH) (Rattus norvegicus [3]) [%]	ED50 (Rattus norvegicus [4]) [mg]
CCNC(=O)[C@@H]1CCCN1C(=O)[C@H](CCCNC(=N)N)NC(=O)[C@H](CC(C)C)NC(=O)[C@@H](Cc1c[nH]c2ccccc12)NC(=O)[C@H](Cc1ccc(O)cc1)NC(=O)[C@H](CO)NC(=O)[C@H](Cc1c[nH]c2ccccc12)NC(=O)[C@H](CCC(N)=O)NC(=O)OCc1ccccc1.Cl	3.9 molar ratio	100					20	>1
CC(C)C[C@H](NC(=O)CNC(=O)[C@H](Cc1ccc(O)cc1)NC(=O)[C@H](CO)NC(=O)[C@H](Cc1c[nH]c2ccccc12)NC(=O)[C@H](Cc1ccc(OCc2ccccc2)cc1)NC(=O)OCc1ccccc1)C(=O)N[C@@H](CCCNC(=N)N)C(=O)N1CCC[C@H]1C(=O)NCC(N)=O.Cl (Cbz-Y(Bn)WSYGLRPG-NH2)					74		20	>1
CC(C)C[C@H](NC(=O)CNC(=O)[C@H](Cc1ccc(O)cc1)NC(=O)[C@H](CO)NC(=O)[C@H](Cc1c[nH]c2ccccc12)NC(=O)[C@H](CCC(=O)NCc1ccccc1)NC(=O)OCc1ccccc1)C(=O)N[C@@H](CCCNC(=N)N)C(=O)N1CCC[C@H]1C(=O)NCC(N)=O.Cl (HELM PEPTIDE1{[O=C(OCc1ccccc1)[*:2]].E.W.S.Y.G.L.R.P.G.[am]}|CHEM1{[c1ccc(CN[*:1])cc1]}$PEPTIDE1,CHEM1,2:R3-1:R1$$$V2.0)	360 molar ratio	96					40	>1
CCNC(=O)[C@@H]1CCCN1C(=O)[C@H](CCCNC(=N)N)NC(=O)[C@H](CC(C)C)NC(=O)CNC(=O)[C@H](Cc1ccc(O)cc1)NC(=O)[C@H](CO)NC(=O)[C@H](Cc1c[nH]c2ccccc12)NC(=O)[C@H](CCC(=O)NCc1ccccc1)NC(=O)OCc1ccccc1.Cl (Cbz-E(NHBn)WSYGLRP-NHEt)	350 molar ratio	88					20	>1
H-WSYGLRPG-NH2				15				
CCNC(=O)[C@@H]1CCCN1C(=O)[C@H](CCCNC(=N)N)NC(=O)[C@H](CC(C)C)NC(=O)[C@@H](Cc1ccccc1)NC(=O)[C@H](Cc1ccc(O)cc1)NC(=O)[C@H](CO)NC(=O)[C@H](Cc1c[nH]c2ccccc12)NC(=O)[C@H](CC(C)C)NC(=O)OCc1ccccc1.Cl	3 molar ratio		100				0	>1
CCNC(=O)[C@@H]1CCCN1C(=O)[C@H](CCCNC(=N)N)NC(=O)[C@H](CC(C)C)NC(=O)CNC(=O)[C@H](Cc1ccc(O)cc1)NC(=O)[C@H](CO)NC(=O)[C@H](Cc1c[nH]c2ccccc12)NC(=O)[C@H](COCc1ccccc1)NC(=O)OC(C)(C)C (Boc-S(Bn)WSYGLRP-NHEt)					40			
CC(C)C[C@H](NC(=O)CNC(=O)[C@H](Cc1ccc(O)cc1)NC(=O)[C@H](CO)NC(=O)[C@H](Cc1c[nH]c2ccccc12)NC(=O)[C@@H](Cc1ccccc1)NC(=O)OCc1ccccc1)C(=O)N[C@@H](CCCNC(=N)N)C(=O)N1CCC[C@H]1C(=O)NCC(N)=O.Cl					76		0	>1
CC(=O)O.CCNC(=O)[C@@H]1CCCN1C(=O)[C@H](CCCNC(=N)N)NC(=O)[C@H](CC(C)C)NC(=O)[C@@H](Cc1ccccc1)NC(=O)[C@H](Cc1ccc(O)cc1)NC(=O)[C@H](CO)NC(=O)[C@H](Cc1c[nH]c2ccccc12)NC(=O)[C@H](CCC(=O)NCc1ccccc1)NC(=O)OCc1ccccc1	2.7 molar ratio and 1.3 molar ratio		71			62	0	>1
H-HWSYGLRPG-NH2				42				

The next lines start with results.

ED50 [1]	inhibition [2] [%]	inhibition [5] [%]	inhibition [6] [%]	inhibition [7] [%]	inhibition [8] [%]	Molecule	inhibition (INH) (Rattus norvegicus [3]) [%]	ED50 (Rattus norvegicus [4]) [mg]
		100				CC(=O)O.CCNC(=O)[C@@H]1CCCN1C(=O)[C@H](CCCNC(=N)N)NC(=O)[C@H](CC(C)C)NC(=O)[C@@H](Cc1ccc(OC)cc1)NC(=O)[C@H](Cc1ccc(O)cc1)NC(=O)[C@H](CO)NC(=O)[C@H](Cc1c[nH]c2ccccc12)NC(=O)[C@H](COCc1ccccc1)NC(=O)OCc1ccccc1	100	0.1
			53			CC(C)C[C@H](NC(=O)CNC(=O)[C@H](Cc1ccc(O)cc1)NC(=O)[C@H](CO)NC(=O)[C@H](Cc1c[nH]c2ccccc12)NC(=O)[C@@H]1CCCN1C=O)C(=O)N[C@@H](CCCNC(=N)N)C(=O)N1CCC[C@H]1C(=O)NCC(N)=O (HELM PEPTIDE1{[O=C[*:2]].P.W.S.Y.G.L.R.P.G.[am]}$$$$V2.0)		
			68			CC(C)C[C@H](NC(=O)CNC(=O)[C@H](Cc1ccc(O)cc1)NC(=O)[C@H](CO)NC(=O)[C@H](Cc1c[nH]c2ccccc12)NC(=O)OCc1ccccc1)C(=O)N[C@@H](CCCNC(=N)N)C(=O)N1CCC[C@H]1C(=O)NCC(N)=O.Cl (HELM PEPTIDE1{[O=C(OCc1ccccc1)[*:2]].W.S.Y.G.L.R.P.G.[am]}$$$$V2.0)	20	>1
			60			CC(C)C[C@H](NC(=O)CNC(=O)[C@H](Cc1ccc(O)cc1)NC(=O)[C@H](CO)NC(=O)[C@H](Cc1c[nH]c2ccccc12)NC(=O)[C@@H]1CCC(=O)N1)C(=O)N[C@@H](CCCNC(=N)N)C(=O)N1CCC[C@H]1C(=O)NCC(N)=O (HELM PEPTIDE1{[Glp].W.S.Y.G.L.R.P.G.[am]}$$$$V2.0)		
7 molar ratio		57				CC(C)C[C@H](NC(=O)[C@@H](CC(C)C)NC(=O)[C@H](Cc1ccc(O)cc1)NC(=O)[C@H](CO)NC(=O)[C@H](Cc1c[nH]c2ccccc12)NC(=O)[C@H](Cc1ccc(OCc2ccccc2)cc1)NC(=O)OCc1ccccc1)C(=O)N[C@@H](CCCNC(=N)N)C(=O)N1CCC[C@H]1C(=O)NCC(N)=O.Cl	0	>1
20 molar ratio				86		CCNC(=O)[C@@H]1CCCN1C(=O)[C@H](CCCNC(=N)N)NC(=O)[C@H](CC(C)C)NC(=O)[C@@H](CCCNC(=N)N)NC(=O)[C@H](Cc1ccc(O)cc1)NC(=O)[C@H](CO)NC(=O)[C@H](Cc1c[nH]c2ccccc12)NC(=O)[C@H](CCC(N)=O)NC(=O)OCc1ccccc1.Cl	0	>1
5.9 molar ratio		100				CC(=O)O.CC(C)C[C@H](NC(=O)[C@@H](Cc1ccccc1)NC(=O)[C@H](Cc1ccc(O)cc1)NC(=O)[C@H](CO)NC(=O)[C@H](Cc1c[nH]c2ccccc12)NC(=O)[C@H](COCc1ccccc1)NC(=O)OCc1ccccc1)C(=O)N[C@@H](CCCNC(=N)N)C(=O)N1CCC[C@H]1C(=O)N(C)C	40	>3
				51		CCNC(=O)[C@@H]1CCCN1C(=O)[C@H](CCCNC(=N)N)NC(=O)[C@H](CC(C)C)NC(=O)CNC(=O)[C@H](Cc1ccc(O)cc1)NC(=O)[C@H](CO)NC(=O)[C@H](Cc1c[nH]c2ccccc12)NC(=O)[C@@H](CC(C)C)NC(=O)OCc1ccccc1		
			58			CC(C)C[C@H](NC(=O)CNC(=O)[C@H](Cc1ccc(O)cc1)NC(=O)[C@H](CO)NC(=O)[C@H](Cc1c[nH]c2ccccc12)NC(=O)[C@H](Cc1cnc[nH]1)NC(=O)OCc1ccccc1)C(=O)N[C@@H](CCCNC(=N)N)C(=O)N1CCC[C@H]1C(=O)NCC(N)=O (HELM PEPTIDE1{[O=C(OCc1ccccc1)[*:2]].H.W.S.Y.G.L.R.P.G.[am]}$$$$V2.0)		
134 molar ratio	42					CC(C)C[C@H](NC(=O)OCc1ccccc1)C(=O)N[C@@H](Cc1c[nH]c2ccccc12)C(=O)N[C@@H](CO)C(=O)N[C@@H](Cc1ccc(O)cc1)C(=O)N[C@H](CC(N)=O)C(=O)N[C@@H](CC(C)C)C(=O)N[C@@H](CCCNC(=N)N)C(=O)N1CCC[C@H]1C(=O)NCC(N)=O.Cl	0	>1
1.3 molar ratio					100	COc1ccc(COC(=O)N[C@@H](COCc2ccccc2)C(=O)N[C@@H](Cc2c[nH]c3ccccc23)C(=O)N[C@@H](CO)C(=O)N[C@@H](Cc2ccc(O)cc2)C(=O)N[C@H](Cc2ccccc2)C(=O)N[C@@H](CC(C)C)C(=O)N[C@@H](CCCNC(=N)N)C(=O)N2CCC[C@H]2C(=O)NCC(N)=O)cc1.Cl	40	>1
